Biological target: Cannabinoid receptor 1 (Rattus norvegicus, UniProt P20272)
Assay: In vitro binding affinity against rat cannabinoid receptor 1 using 0.5 nM [3H]CP-55940
Outline: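 Competition binding on membranes from frozen Sprague-Dawley rat cerebellum (0.6 mg tissue per tube) in pH 7.4 buffer: 50 mM Tris-HCl, 3 mM MgCl2, 1 mM EDTA, 0.5% fat-free BSA. Incubated 1 h at 30 °C with serial ligand dilutions. Nonspecific binding determined with excess unlabelled CP-55940. GF/C filtration, scintillation counting, quadruplicate. Ki from IC50 via Cheng-Prusoff, Kd 0.5 nM.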

Cannabinoid receptor 1, sequence (P20272 whole entry): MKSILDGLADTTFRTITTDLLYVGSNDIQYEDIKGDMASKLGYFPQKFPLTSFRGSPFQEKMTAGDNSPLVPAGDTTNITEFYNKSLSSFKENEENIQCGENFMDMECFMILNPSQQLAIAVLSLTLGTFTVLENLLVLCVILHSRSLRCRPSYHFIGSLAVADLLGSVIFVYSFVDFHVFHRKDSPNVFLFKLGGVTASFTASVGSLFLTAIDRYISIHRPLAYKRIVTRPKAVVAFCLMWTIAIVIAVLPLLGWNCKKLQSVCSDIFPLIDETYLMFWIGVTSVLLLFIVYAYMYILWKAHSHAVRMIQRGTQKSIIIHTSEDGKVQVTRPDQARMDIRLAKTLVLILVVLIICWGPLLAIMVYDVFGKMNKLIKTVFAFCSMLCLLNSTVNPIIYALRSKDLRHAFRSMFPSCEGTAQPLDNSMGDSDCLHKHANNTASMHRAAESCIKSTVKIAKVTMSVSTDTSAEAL

`CN1CCCCC1Cn1cc(C(=O)c2ccc(F)c3ccccc23)c2ccccc21` (stereo not given) was tested. Which Ki did it give?
Its Ki is 0.7 nM.

How did the Ki turn out when `CN1CCCCC1Cn1cc(C(=O)c2cccc3cc(O)ccc23)c2ccccc21` (stereo not given) was run?
Its Ki is 4 nM.

For `CN1CCCCC1Cn1cc(C(=O)c2ccc(CCO)c3ccccc23)c2ccccc21` (stereo not given), which Ki is on record?
Its Ki is 1.3 nM.

Which Ki does the source give for `CN1CCCCC1Cn1cc(C(=O)c2ccc(C#N)c3ccccc23)c2ccccc21` (stereo not given) here?
Its Ki is 1.1 nM.

`CN1CCCCC1Cn1cc(C(=O)c2ccc(O)c3ccccc23)c2ccccc21` (stereo not given) was tested. Which Ki did it give?
Its Ki is 2.2 nM.

Which Ki does the source give for `COc1ccc(C(=O)c2cn(CC3CCCCN3C)c3ccccc23)c2ccccc12` (stereo not given) here?
The Ki was 2.3 nM.

How did the Ki turn out when `Cc1ccc(C(=O)c2cn(CC3CCCCN3C)c3ccccc23)c2ccccc12` (stereo not given) was run?
The Ki was 1.1 nM.

`CN1CCCCC1Cn1cc(C(=O)N2CCCC3CCCCC32)c2ccccc21` (stereo not given) was tested. Which Ki did it give?
The Ki was 12 nM.

`CN1CCCCC1Cn1cc(C(=O)c2ccc([N+](=O)[O-])c3ccccc23)c2ccccc21` (stereo not given) was tested. Which Ki did it give?
Its Ki is 12.4 nM.

`CN1CCCCC1Cn1cc(C(=O)Nc2cccc3ccccc23)c2ccccc21` (stereo not given) was tested. Which Ki did it give?
The Ki was 100 nM.

Which Ki does the source give for `Cc1ccc2ccccc2c1C(=O)c1cn(CC2CCCCN2C)c2ccccc12` (stereo not given) here?
Its Ki is 7.8 nM.

For `CN1CCCCC1Cn1cc(C(=O)c2ccccc2I)c2ccccc21` (stereo not given), which Ki is on record?
Its Ki is 1.2 nM.

How did the Ki turn out when `CN1CCCCC1Cn1cc(C(=O)c2cccc3ccccc23)c2ccccc21` (stereo not given) was run?
Its Ki is 0.9 nM.

Which Ki does the source give for `CN1CCCCC1Cn1nc(C(=O)c2cccc3ccccc23)c2ccccc21` (stereo not given) here?
Its Ki is 1.4 nM.

How did the Ki turn out when `CN1CCCCC1Cn1cc(C(=O)c2ccc(Br)c3ccccc23)c2ccccc21` (stereo not given) was run?
Its Ki is 1.7 nM.

— ChEMBL document CHEMBL1141077, “Synthesis and structure-activity relationship of a novel series of aminoalkylindoles with potential for imaging the neuronal cannabinoid receptor by positron emission tomography” (J Med Chem, 2005)
